High-throughput results (PubChem BioAssay)
RGS4 act: potentiators or activators of RGS4 | HEK293 M3R/inducible RGS4, carbachol calcium flux Fluo4; stronger effect = lower value | B-score at 10 µM | AID 463111 | 310,000 compounds, 0.92% hits;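 active means B-score of the integrated calcium signal more than 4 SD below the library mean, with starting fluorescence not abnormally high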;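 further: negative B-score means reduced calcium response which marks RGS4 activation or potentiation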
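Test system: HEK293 cells with stable M3R and inducible RGS4; also added: carbachol at ECmax as muscarinic agonist stimulus; schedule: dye loading 30 min 37 °C, buffer rest 30 min RT; technique: kinetic calcium fluorescence imaging with Fluo4-AM dye, 2 µM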
MrgX1 antag: antagonists of human MrgX1 receptor | Q96LB2 | MRGX1-HEK293 calcium flux, Fluo-4, BAM8-22 antagonism; stronger effect = lower value | B-score at 10 µM | 310,000 compounds, 1.3% hits;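 active means calcium-response B-score plate-corrected more than 3 library SD below zero, starting fluorescence within 5 deviations, no agonist response on first addition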;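 further: peak minus trough fluorescence over baseline after final BAM8-22 challenge near maximal dose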
Target sequence (Q96LB2 whole entry, looked up): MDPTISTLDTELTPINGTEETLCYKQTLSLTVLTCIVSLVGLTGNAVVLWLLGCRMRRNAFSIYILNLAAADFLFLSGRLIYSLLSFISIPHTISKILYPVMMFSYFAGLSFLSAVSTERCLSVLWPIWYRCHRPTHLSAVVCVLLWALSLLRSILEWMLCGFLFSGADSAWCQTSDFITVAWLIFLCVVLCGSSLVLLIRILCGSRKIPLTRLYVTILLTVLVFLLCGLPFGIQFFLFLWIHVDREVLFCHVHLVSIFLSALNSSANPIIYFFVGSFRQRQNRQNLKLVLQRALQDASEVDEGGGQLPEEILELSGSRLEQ
RGS4 block: inhibitors of human RGS4; P49798; HEK293 M3R/RGS4 inducible, Fluo-4 calcium flux; stronger effect = higher value; triggered by carbachol at its EC20; B-score at 10 µM; 310,000 compounds, 0.45% hits; AID 463165;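 active means B-score, a plate-corrected calcium signal, over three deviations above library mean, with baseline fluorescence within five deviations of library mean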;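 further: RGS4 expression induced by doxycycline in cells with stable M3 receptor; B-score is computed from the integrated fluorescence ratio over baseline after carbachol; higher B-score means a larger calcium signal and so more RGS4 inhibition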
Target sequence (P49798 whole entry, looked up): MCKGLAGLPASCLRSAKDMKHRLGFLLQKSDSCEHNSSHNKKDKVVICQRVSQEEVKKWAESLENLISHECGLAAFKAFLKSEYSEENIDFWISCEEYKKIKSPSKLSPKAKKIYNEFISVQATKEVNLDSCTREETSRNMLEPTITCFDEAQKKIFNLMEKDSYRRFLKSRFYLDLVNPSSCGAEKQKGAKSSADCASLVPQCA
MrgX1 PAM: human MrgX1 positive allosteric modulation, primary screen. Q96LB2. MrgX1-HEK293, Fluo-4 calcium flux, FDSS; stronger effect = higher value. B-score at 10 µM. 310,000 compounds, 0.63% hits;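 active means plate-corrected calcium response at least 3 library SD above typical, normal starting fluorescence, not activating the receptor alone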;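 further: compound read alongside a low EC10 to EC30 dose of BAM8-22 agonist; peak minus trough fluorescence over baseline measured at the second addition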
MrgX1 ag: activates human MrgX1 receptor signaling; MrgX1-HEK293 cells, Fluo-4 calcium fluorescence, agonist mode; stronger effect = higher value; B-score at 10 µM; 310,000 compounds, 0.44% hits; AID 588627;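 active means calcium response B-score plate-corrected fluorescence ratio at least 3 library SD, with starting fluorescence B-score inside 5 SD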
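Material – MrgX1-expressing HEK293 cells · Input – 15,000 cells seeded per well · Dosing – compound as first of three additions · Times – overnight seeding, then 1 h dark dye loading · Measured by – kinetic Fluo-4 NW fluorescence of intracellular calcium · Read-out – B-scored fluorescence response ratio · Benchmarks – positive and negative control wells on each plate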
RGS4 inh valid: RGS4 inhibitor validation. calcium response, % at 10 µM. 1,700 compounds, 65% hits. shares compounds with RGS4 block. HEK293 M3R/RGS4, carbachol calcium Fluo-4 fluorescence; carbachol added at its EC20; 0 = buffer wells, 100 = carbachol control;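 active means duplicate-averaged calcium response above the buffer-only control mean plus 5 SD of those controls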;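 further: integrated fluorescence ratio F max minus min over baseline F0; higher response in RGS4-induced cells means RGS4 inhibition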
M3R Ca ctr: non-induced cell nonspecific activity of RGS4 inhibitors. HEK293 M3R non-induced, carbachol calcium Fluo-4; submaximal (EC20) carbachol stimulus; buffer wells 0%, carbachol control wells 100%. activity (percent), % at 10 µM. shares compounds with RGS4 block. 1,900 compounds, 20% hits; call rule not given here;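 further: RGS4 induction absent so cells express M3R without RGS4; higher means more calcium signal and flags a non-specific hit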
RGS4 inh ctr2: second counter-screen for RGS4 inhibitors: non-induced cells without carbachol; calcium response (agonist-mode artifact), % at 10 µM; AID 493001; shares compounds with RGS4 block; 1,900 compounds, 22% hits; HEK293 M3R/RGS4 non-induced, Fluo-4 calcium, no carbachol; normalised: buffer wells 0%, carbachol wells 100%;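 active means duplicate-averaged calcium rise in uninduced cells above buffer wells' mean plus 5 SD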
Hits are given with their value; – = inactive; · = no result given. In the library only some 3.5% were active in any assay of this set; here they are far more common.

SMILES	RGS4 act	MrgX1 antag	RGS4 block	MrgX1 PAM	MrgX1 ag	RGS4 inh valid	M3R Ca ctr	RGS4 inh ctr2
CC(C)n1nc(C(=O)Nc2ccccc2N2CCOCC2)c2ccccc2c1=O	–	–	–	–	–	·	·	·
Oc1ccc(N=Nc2ccccc2)o1	–	–	4.9	–	–	7.5%	–	–
Cc1onc(-c2ccccc2)c1NC(=O)N(CCC#N)Cc1cccs1	–	–	–	–	–	–	–	–
O=C(NN=C1CCCC1)c1[nH]c2ccc(Br)cc2c1-c1ccccc1	–	–	13.3	–	–	16.5%	–	–
CCN(CC)C1CCN(C(=O)c2cc(COc3ccccc3SC)on2)C1 (stereo not given)	–	–	–	–	–	·	·	·
C=C1C(=O)O[C@@H]2[C@H]1[C@@H](OC(=O)/C(C)=C/C)C/C(C)=C\C(=O)/C=C(\C)[C@@H]2O	–	–	–	–	–	·	–	–
COc1ccc(NS(=O)(=O)c2cccc(C(=O)NNC(=O)c3cccn3C)c2)cc1	–	–	–	–	–	·	·	·
CC1(C)CC(=O)C(=Cc2cn(-c3ccccc3)nc2-c2ccc(Cl)cc2)C(=O)C1	–	–	–	–	–	–	–	–
CCOC(=O)N1CCN(Cc2cn[nH]c2-c2ccc(-c3ccccc3)cc2)CC1	–	–	6.42	–	–	5.5%	–	–
CCN(CC)CCCNC(=O)c1cc2c(=O)n(CC)c3ccccc3c2s1	–	–	–	–	–	·	·	·
COc1cc(CNCc2ccccc2)c(Br)cc1OC1CCCC1	–	–	–	–	–	·	·	·
C[N+]1(C)CC[C@H](OC(=O)[C@@](O)(c2ccccc2)C2CCCC2)C1	–	–	–	–	–	·	·	·
O=C(c1cc(-c2ccccc2)n[nH]1)N1CCc2c([nH]c3ccccc23)C1c1ccccn1 (stereo not given)	–	–	7.3	–	–	27%	30%	–
O=C1N/C(=C/c2ccc(Br)cc2)C(O)=C1C=NCc1ccccc1	–	–	–	–	–	·	·	·
CC(=O)Nc1ccc(NC(=O)CCCc2ccccc2)cc1	–	–	–	–	–	·	·	·
CC(Nc1nc(-c2ccc(Cl)cc2)cs1)c1nc2cc(Cl)c(N3CCCCC3)cc2n1CCOCCO (stereo not given)	–	–	–	–	–	·	–	–
Cc1cccc(C2c3[nH]c4ccccc4c3CCN2C(=O)Cc2n[nH]c(C)n2)n1 (stereo not given)	–	–	–	–	–	·	–	–
Cc1cccc(N2C(=O)N3[C@@H]4c5ccccc5OC[C@@H]4[C@@H](c4ccccc4)[C@]3(C)C2=O)c1	–	–	–	–	–	–	–	–
CC1CCN(CC(=O)Nc2ccc(S(=O)(=O)NC3CC3)cc2)CC1	–	–	–	–	–	·	·	·
Clc1ccc(-c2csc(N/N=C\c3cccnc3)n2)cc1	–	–	–	–	–	·	65%	–
O=CNC(n1cnc2c(N3CCOCC3)ncnc21)C(Cl)(Cl)Cl (stereo not given)	–	–	–	–	–	·	·	·
Cc1cc(C)n(-c2cc(C(C)(C)C)nc3c(-c4ccc(Cl)cc4)cnn23)n1	–	–	8.6	–	–	33%	–	–
Cc1nnc(SCc2nc(N)nc(Nc3ccccc3)n2)s1	–	–	5.4	–	–	14%	–	–
Cc1ccc(O)c(-c2cc(-c3ccccc3[N+](=O)[O-])[nH]n2)c1	–	–	8.6	–	–	12%	–	18%
Cc1ccc(N(Cc2cc3ccc(C)cc3[nH]c2=O)C(=O)c2ccco2)c(C)c1	–	–	–	–	–	–	–	–
SMILES	RGS4 act	MrgX1 antag	RGS4 block	MrgX1 PAM	MrgX1 ag	RGS4 inh valid	M3R Ca ctr	RGS4 inh ctr2
COc1ccc(O)c(-c2cc(-c3ccccc3[N+](=O)[O-])[nH]n2)c1	–	–	6.4	–	–	9.5%	–	–
COc1ccc(C2C(C#N)=C(N)Oc3c2c(-c2ccccc2)nn3-c2ccccc2)c(OC)c1OC (stereo not given)	–	–	–	–	–	·	–	–
CC(=O)Oc1ccc(C(=O)Nc2cccc(C(=O)Nc3ccccc3C(=O)O)c2)cc1	–	–	–	–	–	·	·	·
O=C(/C=C/c1ccc([N+](=O)[O-])cc1)c1ccco1	–	–	11	–	–	12%	–	–
CCCOc1ccc(/C=c2\sc3ncnn3c2=O)cc1	–	–	5.75	–	–	9.0%	49.0%	13.5%
COc1ccc(NC(=O)C(=O)NCc2ccncc2)c(OC)c1	–	–	–	–	–	–	–	–
COc1cccc(/C=C2/C(=O)NN(c3ccc(C)c(C)c3)C2=O)c1	–	–	15	–	–	9.5%	–	–
O=C(CCN1CCOCC1)c1ccccc1	–	–	–	–	–	–	36%	23%
CCOc1cc(/C=C2\COc3ccccc3C2=O)cc(Br)c1OCC(=O)N(C)C	–	–	8.3	–	–	27%	–	–
O=C(/C=C/c1cccc(Cl)c1)c1ccc([N+](=O)[O-])o1	–	–	13.7	–	–	17.5%	33.5%	7.0%
COc1ccc(Nc2cnn(-c3nc4ccccc4s3)c(=O)c2Cl)cc1	–	–	4.7	–	–	11%	–	–
COc1c(Cl)cnn(-c2ccccc2)c1=O	–	–	–	–	–	·	·	·
O=c1cc(/N=C/c2coc3cc(Br)ccc3c2=O)[nH]c(=S)[nH]1	–	–	–	–	–	·	·	·
COCCNC(=S)N(CCO)Cc1cc2cc3c(cc2[nH]c1=O)OCCO3	–	–	–	–	–	–	–	–
CC1CC(C)CN(CCCn2c(=S)[nH]c3ccccc3c2=O)C1 (stereo not given)	–	–	13	–	–	92%	77%	11%
Cc1ccccc1-c1nc2ccc(Cl)cc2c(=O)n1O	–	–	–	–	–	·	·	·
CN(C)S(=O)(=O)c1ccc(N=Cc2c(C(F)(F)F)[nH]n(C)c2=O)cc1	–	–	–	–	–	·	·	·
Nc1ccc2c3c(cccc13)C(=O)N(c1ccccc1)C2=O	–	·	–	·	·	·	·	·
O=C(NNC(=O)c1ccc(SCC2CCCO2)c([N+](=O)[O-])c1)c1ccc(Cl)c([N+](=O)[O-])c1 (stereo not given)	–	–	–	–	–	·	·	·
Oc1ccc(Cl)cc1C=NCCc1ccccc1	–	–	5	–	–	22%	35%	11%
Cc1ccc(N2C(=O)c3ccccc3C2C(=O)c2ccc(O)cc2O)cc1 (stereo not given)	–	–	–	–	–	·	·	·
COc1cc(/C=C2/S/C(=N/S(=O)(=O)Cc3ccccc3)NC2=O)c([N+](=O)[O-])cc1OC	–	–	–	–	–	–	–	–
